Assay [1] has as its target T1, Peroxisome proliferator-activated receptor gamma (Homo sapiens) (UniProt P37231).
T1 sequence (whole entry): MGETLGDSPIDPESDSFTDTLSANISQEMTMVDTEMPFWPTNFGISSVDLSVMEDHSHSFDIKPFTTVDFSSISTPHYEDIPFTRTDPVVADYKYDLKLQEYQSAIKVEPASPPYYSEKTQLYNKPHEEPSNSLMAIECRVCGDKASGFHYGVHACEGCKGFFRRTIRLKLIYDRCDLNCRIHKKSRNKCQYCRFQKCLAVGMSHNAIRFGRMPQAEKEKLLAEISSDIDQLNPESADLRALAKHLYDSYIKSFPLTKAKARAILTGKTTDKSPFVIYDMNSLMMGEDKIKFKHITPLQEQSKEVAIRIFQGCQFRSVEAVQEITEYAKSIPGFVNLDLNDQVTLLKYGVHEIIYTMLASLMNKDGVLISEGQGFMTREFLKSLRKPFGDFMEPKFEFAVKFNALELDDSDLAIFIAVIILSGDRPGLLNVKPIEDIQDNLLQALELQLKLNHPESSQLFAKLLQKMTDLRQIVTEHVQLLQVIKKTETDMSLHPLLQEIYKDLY
In words: Inverse agonist activity at full length human FLAG-tagged GAL4-DBD fused PPARgamma LBD (205 to 505 residues) expressed in COS1 cells assessed as inhibition of rosiglitazone binding measured after 18 hrs by dual luciferase reporter gene assay. The format is cell-based. The essentials:
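COS-1 cells carried GAL4-DBD–PPARγ-LBD with a UAS-luciferase reporter and Renilla control. Cells were titrated with increasing test compound in the presence of 1.0 μM rosiglitazone for 18 h in 0.1% DMSO. Firefly/Renilla ratio, normalized to GAL4-only activity.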
On the technique in general: Reporter assays use an easily measured gene product as a stand-in for the process of interest.

Assay [2] has as its system SGBS. In words: Upregulation of CD36 gene expression in human preadipocyte derived from Simpson-Golabi-Behmel syndrome (SGBS) patient at 25 uM measured for 12 days by qRT-PCR analysis. In kind it is functional, cell-based. The essentials: (§1)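 SGBS cells were differentiated with serum-free induction medium containing 25 μM test agent, 2 μM rosiglitazone or 0.1% DMSO from day 0. IBMX and dexamethasone were removed on day 4 and medium was renewed on day 8. RNA was taken on days 0, 4, 8 and 12 for qPCR, normalized to TBP and to day 0. At least three biological replicates in duplicate, two-way ANOVA with Bonferroni.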
Background: In qPCR the cycle at which signal appears reflects the starting amount.

Assay [3] has as its target T2, Oxysterols receptor LXR-beta (Homo sapiens) (UniProt P55055).
T2 sequence (whole entry): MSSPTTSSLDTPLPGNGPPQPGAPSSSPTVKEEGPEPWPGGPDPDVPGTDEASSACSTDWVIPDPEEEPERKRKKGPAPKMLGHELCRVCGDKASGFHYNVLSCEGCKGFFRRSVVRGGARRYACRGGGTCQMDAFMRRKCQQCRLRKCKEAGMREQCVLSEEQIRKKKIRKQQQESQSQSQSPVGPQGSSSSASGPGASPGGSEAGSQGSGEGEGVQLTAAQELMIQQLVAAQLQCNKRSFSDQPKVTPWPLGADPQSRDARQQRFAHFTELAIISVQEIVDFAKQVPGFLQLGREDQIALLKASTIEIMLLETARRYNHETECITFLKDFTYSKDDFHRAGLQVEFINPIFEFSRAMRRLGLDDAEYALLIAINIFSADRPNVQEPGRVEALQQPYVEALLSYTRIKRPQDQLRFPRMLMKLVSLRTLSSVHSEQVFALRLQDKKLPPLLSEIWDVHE
The experiment in a line: Agonist activity at full length human GAL4-DBD fused LXRbeta LBD (155 to 461 residues) expressed in COS1 cells at 25 to 50 uM measured after 18 hrs by dual luciferase reporter gene assay. In kind it is cell-based. The essentials:
(§2)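 COS-1 cells were transfected using Lipofectamine 2000 with GAL4-DBD–human NR-LBD plasmid, a 5×UAS-SV40 firefly luciferase reporter and pRL-CMV. After 6 h, cells were treated with 0, 25 or 50 μM in 0.1% DMSO (final) for 18 h. Firefly signal was normalized to Renilla, then to DMSO control and GAL4-only. Three biological replicates in quadruplicate, mean ± SEM, two-way ANOVA with Bonferroni.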

The target in assay [4] is T3, Retinoic acid receptor RXR-alpha (Homo sapiens) (UniProt P19793).
T3 sequence (whole entry): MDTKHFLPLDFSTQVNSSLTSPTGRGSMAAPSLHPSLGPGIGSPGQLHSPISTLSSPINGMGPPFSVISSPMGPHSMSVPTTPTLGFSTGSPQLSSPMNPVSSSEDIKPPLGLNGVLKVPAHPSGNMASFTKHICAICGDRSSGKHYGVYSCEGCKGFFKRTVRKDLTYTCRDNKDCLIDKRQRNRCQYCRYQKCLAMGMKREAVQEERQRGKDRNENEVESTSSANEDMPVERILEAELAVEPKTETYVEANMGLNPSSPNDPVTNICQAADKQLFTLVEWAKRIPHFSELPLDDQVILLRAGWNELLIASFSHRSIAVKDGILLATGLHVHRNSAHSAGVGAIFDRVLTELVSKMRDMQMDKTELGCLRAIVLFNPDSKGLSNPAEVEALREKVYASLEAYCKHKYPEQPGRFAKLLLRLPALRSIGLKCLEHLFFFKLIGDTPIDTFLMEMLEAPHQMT
The experiment in a line: Agonist activity at full length human FLAG-tagged GAL4-DBD fused RXRalpha LBD (202 to 462 residues) expressed in COS1 cells at 25 to 50 uM measured after 18 hrs by dual luciferase reporter gene assay. The format is cell-based. The essentials:
as §2

Assay [5] concerns the target T1, Peroxisome proliferator-activated receptor gamma (Homo sapiens). The experiment in a line: Agonist activity at full length human FLAG-taggedGAL4-DBD fused PPARgamma LBD (205 to 505 residues) expressed in COS1 cells at 25 to 50 uM measured after 18 hrs by dual luciferase reporter gene assay. The format is cell-based. The essentials:
as §2

Assay [6] deals with T4, Peroxisome proliferator-activated receptor alpha (Homo sapiens) (UniProt Q07869).
T4 sequence (whole entry): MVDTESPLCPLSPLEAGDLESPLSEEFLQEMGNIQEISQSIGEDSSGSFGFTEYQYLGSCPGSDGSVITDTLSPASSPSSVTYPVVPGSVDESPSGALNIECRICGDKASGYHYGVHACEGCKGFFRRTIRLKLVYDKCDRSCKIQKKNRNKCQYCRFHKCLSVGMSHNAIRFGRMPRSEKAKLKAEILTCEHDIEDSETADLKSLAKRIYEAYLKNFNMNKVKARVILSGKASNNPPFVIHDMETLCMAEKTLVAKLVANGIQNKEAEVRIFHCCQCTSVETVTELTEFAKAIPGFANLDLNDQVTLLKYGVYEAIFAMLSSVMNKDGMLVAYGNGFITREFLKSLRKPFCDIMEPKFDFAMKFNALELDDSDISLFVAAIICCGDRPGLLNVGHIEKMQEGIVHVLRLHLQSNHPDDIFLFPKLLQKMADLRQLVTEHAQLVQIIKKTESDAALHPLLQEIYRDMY
The experiment in a line: Agonist activity at full length human FLAG-tagged GAL4-DBD fused PPARalpha LBD (168 to 468 residues) expressed in COS1 cells at 25 to 50 uM measured after 18 hrs by dual luciferase reporter gene assay. The format is cell-based. The essentials:
as §2

Assay [7] concerns SGBS. The experiment in a line: Upregulation of FABP4 gene expression in human preadipocyte derived from Simpson-Golabi-Behmel syndrome (SGBS) patient at 25 uM measured for 12 days by qRT-PCR analysis. In kind it is functional, cell-based. The essentials: as §1

Calls of active or inactive are those of the source. The rule behind the calls is not given here.

With `CCCCCCCc1cc(CCCCCC(=O)O)no1`, the outcome in assay [1], in assay [3], in assay [4] and in assay [5] was inactive. Further, the result in assay [2], in assay [6] and in assay [7] was Active.

Source of the values: ChEMBL document CHEMBL4393735, “Molecular modelling, synthesis, and biological evaluations of a 3,5-disubstituted isoxazole fatty acid analogue as a PPARα-selective agonist” (Bioorg Med Chem, 2019).
